Data: publication PMC4220649 (Blood Cancer Journal, 2014)
Where “and” joins values, the source holds several entries; their conditions need not be identical. Identical values can stand only once. Entries after “also recorded” stand apart in the source; their conditions may differ.

Legend:
[1] = Plasma pharmacokinetics of ixazomib after IV bolus; format: in vivo, human; details: for DN AUC0–168 h: dose normalized; for DN AUC0–168 h / C0 / half-life / AUC0–168 h: plasma
[2] = system: relapsed/refractory lymphoma; test: Disease response by International Working Group criteria for lymphoma; format: in vivo, human; details: for Duration of response: follicular lymphoma patient
Summary of the method: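 CT and PET were done at screening, with repeat PET at end of cycles 2 and 4 if positive. Response was assessed at end of cycle 2, every 2 cycles to cycle 12, then every 4 cycles. Evaluable patients had measurable baseline disease and ⩾1 post-baseline assessment.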

[3] = system: patients with relapsed or refractory MM; details: cited from earlier work
[4] = system: patients with relapsed or refractory light-chain amyloidosis; details: weekly oral ixazomib; cited from earlier work
[5] = system: patients with relapsed or refractory MM; details: twice-weekly oral ixazomib; cited from earlier work
[6] = weekly oral ixazomib, relapsed or refractory MM, after multiple dosing; cited from earlier work
[7] = day 15, IV 1.4 mg/m^2, n=4, geometric mean (%CV)
[8] = day 15, IV 3.11 mg/m^2, n=2, individual values
[9] = day 1, IV 1.4 mg/m^2, n=4, geometric mean (%CV)
[10] = day 1, IV 1.76 mg/m^2, n=6, geometric mean (%CV)
[11] = day 1, IV 2.34 mg/m^2, n=7, geometric mean (%CV)
[12] = day 1, IV 3.11 mg/m^2, n=5, geometric mean (%CV)
[13] = day 15, IV 0.5 mg/m^2, n=1, individual value
[14] = day 15, IV 1 mg/m^2, n=1, individual value
[15] = day 15, IV 2.34 mg/m^2, n=7, geometric mean (%CV)

CC(C)C[C@H](NC(=O)CNC(=O)c1cc(Cl)ccc1Cl)B(O)O [ixazomib]
Dose proportionality of plasma exposure ([1]; 0.5–3.11 mg/m^2): increased dose proportionally; also recorded: dose-proportionality of ixazomib exposure | Accumulation of ixazomib between day 1 and day 15 doses ([1]; AUC0–168 h, Figure 1d): approximately twofold | Accumulation ratio [1, 7]: 2.17 (7) | Accumulation ratio ([1]; day 15, IV 2.34 mg/m^2, n=6, geometric mean (%CV)): 2.27 (15) | Accumulation ratio [1, 8]: 2.02 and 2.21 | DN AUC0–168 h [1, 9]: 221 (41) hr/ng/ml/mg | DN AUC0–168 h [1, 10]: 259 (49) hr/ng/ml/mg | DN AUC0–168 h [1, 11]: 257 (50) hr/ng/ml/mg | DN AUC0–168 h [1, 12]: 278 (46) hr/ng/ml/mg | DN AUC0–168 h [1, 13]: 151 h/ng/mL/mg | DN AUC0–168 h [1, 14]: 385 h/ng/mL/mg | DN AUC0–168 h [1, 7]: 481 (34) hr/ng/ml/mg | DN AUC0–168 h [1, 15]: 500 (55) hr/ng/ml/mg | C0 ([1]; human, iv, 0.25 mg/m2, C0, plasma, day 1, IV 0.25 mg/m^2, n=1, individual value): 59.4 ng/mL | C0 ([1]; human, iv, 1 mg/m2, C0, plasma, day 15, IV 1 mg/m^2, n=1, individual value): 383 ng/mL | C0 ([1]; human, iv, 1.4 mg/m2, C0, plasma, day 1, IV 1.4 mg/m^2, n=4, geometric mean (%CV)): 714 ng/mL | C0 ([1]; human, iv, 1.4 mg/m2, C0, plasma, day 15, IV 1.4 mg/m^2, n=4, geometric mean (%CV)): 497 ng/mL | half-life ([1]; human, iv, 1.4 mg/m2, t½, terminal disposition phase half-life, day 15, IV 1.4 mg/m^2, n=4, geometric mean (%CV)): 8.71 days | C0 ([1]; human, iv, 1.76 mg/m2, C0, plasma, day 1, IV 1.76 mg/m^2, n=7, geometric mean (%CV)): 542 ng/mL | C0 ([1]; human, iv, 1.76 mg/m2, C0, plasma, day 15, IV 1.76 mg/m^2, n=3, geometric mean (%CV)): 499 ng/mL | half-life ([1]; human, iv, 1.76 mg/m2, t½, terminal disposition phase half-life, day 15, IV 1.76 mg/m^2, n=3, geometric mean (%CV)): 6.08 days | C0 ([1]; human, iv, 2.34 mg/m2, C0, plasma, day 15, IV 2.34 mg/m^2, n=7, geometric mean (%CV)): 803 ng/mL | half-life ([1]; human, iv, 2.34 mg/m2, t½, terminal disposition phase half-life, day 15, IV 2.34 mg/m^2, n=7, geometric mean (%CV)): 4.5 days | C0 ([1]; human, iv, 3.11 mg/m2, C0, plasma, day 1, IV 3.11 mg/m^2, n=5, geometric mean (%CV)): 961 ng/mL | C0 ([1]; human, iv, 3.11 mg/m2, C0, plasma, day 15, IV 3.11 mg/m^2, n=2, individual values): 1110 ng/mL | half-life ([1]; human, iv, 3.11 mg/m2, t½, terminal disposition phase half-life, day 15, IV 3.11 mg/m^2, n=2, individual values): 4.08 days | half-life ([1]; human, iv, Terminal half-life, after multiple dosing, weekly IV): 4 to 12 days | Rapid initial disposition phase over by ([1]; multi-phasic disposition after IV administration): ≤ 4 h | AUC0–168 h [1, 9]: 637 (30) hr/ng/ml | AUC0–168 h [1, 10]: 821 (48) hr/ng/ml | AUC0–168 h [1, 11]: 1060 (37) hr/ng/ml | AUC0–168 h [1, 12]: 1680 (39) hr/ng/ml | AUC0–168 h [1, 13]: 175 h/ng/mL | AUC0–168 h [1, 14]: 732 h/ng/mL | AUC0–168 h [1, 7]: 1390 (24) hr/ng/ ml | AUC0–168 h [1, 15]: 2110 (41) hr/ng/ ml | AUC0–168 h [1, 8]: 2090 h/ng/mL and 3080 h/ng/mL | C0 [1, 8]: 1280 ng/mL | Patients achieving responses (CR or PR) ([2]; 26 evaluable patients): five | Duration of response ([2]; 1.4 mg/m^2): 24.1 months | Duration of response ([2]; 2.34 mg/m^2): 2 months | Responders among follicular lymphoma patients ([2]; one complete and three partial responses): 4/11 and 4 of 11 | Responders among peripheral T-cell lymphoma patients ([2]; partial response): 1/4 | Median duration of stable disease ([2]; six patients, range 1.7–5.4): 3.6 months | Any-grade drug-related PN, patients ([3]; weekly oral ixazomib in MM): 20% | Drug-related grade 3 PN, patients ([3]; weekly oral ixazomib in MM): 2% | Rate of drug-related AEs in the Skin and subcutaneous tissue disorders System Organ Class ([3]; weekly oral ixazomib, relapsed or refractory MM): 22% | Rate of all-cause rash/maculopapular rash [4]: 18% | Rate of drug-related rash [5]: 28% | Rate of drug-related skin and subcutaneous tissue disorders [5]: 40% | Terminal half-life [6]: 4 to 12 days
